In this test the test system is A549 cells. Briefly: MTT cell viability, antiproliferative action on A549 cells. To be noted: Homo sapiens, A549, 72 h, read-out: % cell viability. Format: cell-based. Put shortly: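 A549 cells in DMEM with 10% FBS and 1% penicillin-streptomycin (37 °C, 5% CO₂) were grown to 90% confluence, seeded at 2.5 × 10⁴ cells/mL in 96-well plates and left 24 h. Dosing solutions at 25, 50 and 100 µg/mL in PBS/0.2% DMSO were added in triplicate, followed by 72 h incubation. MTT (5 mg/mL) was added for 4 h, then acid-isopropanol overnight. A570/620 was read; viability was blank-corrected relative to untreated controls.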

SMILES strings stand for the structures.

In general, viability refers to the share of living cells, or the viability signal relative to a control. Turning to `CC(=O)O[C@H]1C(=O)[C@@]2(C)[C@H]([C@H](OC(=O)c3ccccc3)[C@]3(O)C[C@H](OC(=O)[C@H](O)[C@@H](NC(=O)c4ccccc4)c4ccccc4)C(C)=C1C3(C)C)[C@]1(OC(C)=O)CO[C@@H]1C[C@@H]2O` [PTX, paclitaxel], the viability at 25 µg/mL stood at 31.2%, the viability at 50 µg/mL was found to be 26.5% and the viability at 100 µg/mL was 20.2%.

Values taken from paper PMC10785664 (ACS Omega, 2023).
